Experimental data taken from ChEMBL document CHEMBL4732137, “Insight on [1,3]thiazolo[4,5-e]isoindoles as tubulin polymerization inhibitors” (Eur J Med Chem, 2021).
Calls of active or inactive are those of the source. The rule behind the calls is not given here.

Legend:
[1] = test system: HeLa; assay: Cell cycle arrest in human HeLa cells assessed as increase in cyclin B1 expression at 10 uM measured after 24 hrs by Western blot analysis; type: functional, cell-based
In short: (§1)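 HeLa cells treated 24 h at 1 or 10 µM, washed in cold PBS, lysed on ice 30 min, protein quantified by BCA; western blot for cdc25c, p-cdc2 Y15 and cyclin B1, membranes stripped and reprobed for vinculin as loading control.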

[2] = Antiproliferative activity against human Panel NCI-57 (57 carcinoma cell lines) measured after 48 hrs by SRB assay; type: functional
In short: (§2)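 Full NCI human tumor cell line panel; selected compounds tested at five doses, 10^-4 to 10^-8 M, with growth inhibition summarised as the mean graph mid-point (MG_MID) across the panel.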

[3] = test system: HeLa; assay: Cell cycle arrest in human HeLa cells assessed as accumulation at G2/M phase at 10 uM measured after 24 hrs by propidium iodide staining based flow cytometry relative to control; type: functional
In short: (§3)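 HeLa cells exposed 24 h at 0.1, 1 and 10 µM; fixed, labelled with propidium iodide and analysed by flow cytometry for the fraction in each cycle phase; mean ± SEM of three experiments.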

[4] = test system: HeLa; assay: Induction of apoptosis in human HeLa cells assessed as increase in annexin-V positive cells at 10 uM measured after 24 hrs by Annexin V-FITC/propidium iodide staining based flow cytometry; type: functional, cell-based
In short: (§4)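 HeLa cells incubated 24 or 48 h at the stated concentrations, double stained with annexin V-FITC and PI, and surface phosphatidylserine measured by flow cytometry to separate live, early apoptotic, late apoptotic and necrotic cells; mean ± SEM of three independent experiments; p vs control.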

[5] = test system: HeLa; assay: Cell cycle arrest in human HeLa cells assessed as reduction in accumulation at S phase at 0.1 to 10 uM measured after 24 hrs by propidium iodide staining based flow cytometry; type: functional; settings: dose 0.1-10 µM; in short: as §3
[6] = test system: HeLa; assay: Induction of apoptosis in human HeLa cells assessed as increase in caspase-9 activation at 10 uM measured after 24 hrs by Western blot analysis; type: functional, cell-based
In short: (§5)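 After 24 h exposure of HeLa cells to 1 or 10 µM, lysates were blotted for cleaved caspase-9 and PARP; primary antibodies 2 h at room temperature, peroxidase secondary 1 h, ECL detection, vinculin reprobe for equal loading.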

[7] = test system: HeLa; assay: Induction of mitochondrial potential loss in human HeLa cells measured after 24 to 48 hrs by JC1 staining based flow cytometry; type: functional, cell-based; settings: dose 1-10 µM, time 24-48 hrs
In short: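 Mitochondrial membrane potential in HeLa cells after 24 or 48 h at 1 and 10 µM; JC-1 staining, excitation 490 nm, monomer emission at 530 nm versus aggregate at 590 nm […], read by flow cytometry; mean ± SEM, three independent experiments.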

[8] = test system: HeLa; assay: Cell cycle arrest in human HeLa cells assessed as reduction in accumulation at G1 phase at 0.1 to 10 uM measured after 24 hrs by propidium iodide staining based flow cytometry; type: functional; settings: dose 0.1-10 µM; in short: as §3
[9] = Inhibition of bovine brain tubulin assembly by turbidimetry based spectrophotometric method; parameters: species or system Bos taurus
[10] = test system: HeLa; assay: Induction of apoptosis in human HeLa cells assessed as increase in PARP cleavage at 10 uM measured after 24 hrs by Western blot analysis; type: functional, cell-based; in short: as §5
[11] = test system: HeLa; assay: Induction of apoptosis in human HeLa cells assessed as increase in necrotic cells at 10 uM measured after 48 hrs by Annexin V-FITC/propidium iodide staining based flow cytometry; type: functional, cell-based; in short: as §4
[12] = test system: HeLa; assay: Induction of apoptosis in human HeLa cells at 10 uM measured after 48 hrs by Annexin V-FITC/propidium iodide staining based flow cytometry; type: functional, cell-based; in short: as §4
[13] = target: T1, Tubulin (Homo sapiens) (UniProt P68371+Q9H4B7+P0DPH7+P68366+Q13509+Q71U36+P04350+Q3ZCM7+P07437+P68363+Q9BQE3+Q6PEY2+Q13885+Q9BVA1+Q9BUF5); assay: Inhibition of [3H]colchicine binding to tubulin (unknown origin) at 50 uM by DEAE-cellulose filter method relative to control; type: protein-complex assay
[14] = test system: HeLa; assay: Cell cycle arrest in human HeLa cells assessed as reduction in total cdc25c expression at 10 uM measured after 24 hrs by Western blot analysis; type: functional, cell-based; in short: as §1
[15] = test system: HeLa; assay: Cell cycle arrest in human HeLa cells assessed as reduction in phosphorylated cdc2 expression at 10 uM measured after 24 hrs by Western blot analysis; type: functional, cell-based; in short: as §1
[16] = test system: HeLa; assay: Cell cycle arrest in human HeLa cells assessed as increase in accumulation at G2/M phase measured after 24 hrs by propidium iodide staining based flow cytometry; type: functional; settings: dose 0.1-10 µM; in short: as §3
[17] = Antiproliferative activity against human Panel NCI-56 (56 carcinoma cell lines) measured after 48 hrs by SRB assay; type: functional; in short: as §2
[18] = target: T1, Tubulin (Homo sapiens); assay: Inhibition of [3H]colchicine binding to tubulin (unknown origin) at 5 uM by DEAE-cellulose filter method relative to control; type: protein-complex assay
[19] = Antiproliferative activity against human Panel NCI-55 (55 carcinoma cell lines) measured after 48 hrs by SRB assay; type: functional; in short: as §2

SMILES | Activity [1] | GI50 [2] [nM] | Activity [3] [%] | Activity [4] | Activity [5] | Activity [6] | Activity [7] | Activity [8] | IC50 [9] [nM] | Activity [10] | Activity [11] | Activity [12] | inhibition [13] [%] | GI50 [17] [nM] | other results
COc1ccc(Cn2c(Br)c3c(c2-c2cc(OC)c(OC)c(OC)c2)CCc2sc(N)nc2-3)cc1 | Active | 210 | >70 | Active | Active | Active | Dose-dependent effect | Active | > 20000 | Active | Active | Active | 22 | – | –
COc1cc(-c2c3c(cn2S(=O)(=O)c2ccccc2)-c2nc(N)sc2CC3)cc(OC)c1OC | Active | 220 | >70 | Active | Active | Active | Dose-dependent effect | Active | > 20000 | Active | Active | Active | – | – | Activity [14]: Active; Activity [15]: Active; Activity [16]: Dose-dependent effect
O=C(Nc1nc2c(s1)CCc1c-2c(Br)n(Cc2ccccc2)c1Br)c1ccccc1 | – | – | – | – | – | – | – | – | > 20000 | – | – | – | – | 1200 | –
COc1ccc(Cn2c(Br)c3c(c2Br)-c2nc(N)sc2CC3)cc1 | – | – | – | – | – | – | – | – | 7800 | – | – | – | 60 | 410 | inhibition [18]: 11%
Nc1nc2c(s1)CCc1c-2c(Br)n(Cc2ccccc2)c1Br | – | – | – | – | – | – | – | – | > 20000 | – | – | – | – | 530 | –
COc1ccc(Cn2c(Br)c3c(c2-c2cc(OC)c(OC)c(OC)c2)CCc2sc(NC(C)=O)nc2-3)cc1 | – | – | – | – | – | – | – | – | 12000 | – | – | – | 41 | – | GI50 [19]: 610 nM
